What was measured:
Colon 26 [1] = experiment: Growth inhibition of colon 26 adenocarcinoma cells by 50 %.; format: functional, cell-based; settings: Mus musculus
Procedure, shortened: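 Murine Colon 26 adenocarcinoma cells were kept in RPMI-1640 with 10% FBS. Cells were seeded at 1×10^5 cells/ml in 96-well plates and held 24 h at 37 °C in CO2. They were then exposed to a range of compound concentrations for 48 h, and viable cells were counted by MTT dye reduction. IC50 is the mean of three independent assays.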

Tubulin = Tubulin (Bos taurus, UniProt Q6B856+Q862L2+Q862F3); experiment: Inhibitory activity against tubulin polymerization; format: protein assay
Procedure, shortened: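 Tubulin polymerization was started with GTP. It was followed turbidimetrically at 350 nm at 37 °C, and extent was read after 20 min incubation. IC50 was determined graphically, averaging three independent assays.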

Colon 26 [2] = experiment: (§1) Antitumor activity at dose 40 mg/kg in colon26 cells; format: functional, Mus musculus
Procedure, shortened: (§2)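 Tumor fragments (5 mg) implanted sc on day 0: Colon 26 into CD2F1 mice, Colon 38 or 3LL into BD2F1 mice, HCT-15 into ICR nu/nu mice. Dosing iv on days 7, 11 and 15. On day 21, two caliper diameters were measured; tumor weight = length × width²/2. IR (%) = (1 − T/C) × 100, from mean treated versus control tumor weights.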

Colon 26 [3] = experiment: Antitumor activity at dose 5 mg/kg in murine colon26 cells; format: functional, Mus musculus
MC-38 [4] = experiment: Antitumor activity at dose 10 mg/kg in colon38 cells; format: functional, Mus musculus; procedure, shortened: as §2
[5] = as §1; format: functional, Mus musculus; procedure, shortened: as §2
HCT-15 [6] = experiment: Antitumor activity at dose 40 mg/kg in HCT-15 cells; format: functional, Mus musculus; procedure, shortened: as §2
[7] = tested on: Lewis lung carcinoma cell line; experiment: Antitumor activity at dose 40 mg/kg in Lewis lung carcinoma cells (3LL) cells; format: functional, Mus musculus; procedure, shortened: as §2
Colon 26 [8] = experiment: Antitumor activity at dose 160 mg/kg in murine colon26 cells; format: functional, Mus musculus
MC-38 [9] = experiment: Antitumor activity at dose 10 mg/kg in Murine colon38 cells; format: functional, Mus musculus; procedure, shortened: as §2
Colon 26 [10] = experiment: Antitumor activity at dose 10 mg/kg in murine colon26 cells; format: functional, Mus musculus; procedure, shortened: as §2
HCT-15 [11] = experiment: Antitumor activity at dose 10 mg/kg in HCT-15 cells; format: functional, Mus musculus; procedure, shortened: as §2

IC50 (Tubulin)	SMILES	IC50 (Colon 26 [1])	other results
9000 nM	COc1ccc(/C(C#N)=C\c2ccc(OC)c(N)c2)cc1	1430 nM	–
> 20000 nM	COc1ccc(/C=C(/C[N+](C)(C)C)c2cc(OC)c(OC)c(OC)c2)cc1.[I-]	> 3000 nM	–
5000 nM	COc1ccc(/C(C#N)=C\c2cc(OC)c(OC)c(OC)c2)cc1N	235 nM	–
10000 nM	COc1ccc(/C=C(/C#N)c2cc(OC)c(OC)c(OC)c2)cc1NC(C)=O	18.3 nM	–
6000 nM	COc1ccc(/C=C(/C#N)c2cc(OC)c(OC)c(OC)c2)cc1	18 nM	–
7000 nM	COc1ccc(CC(C#N)c2cc(OC)c(OC)c(OC)c2)cc1N (stereo unspecified)	22.5 nM	–
> 20000 nM	COc1ccc(/C=C(/CN)c2cc(OC)c(OC)c(OC)c2)cc1	> 3000 nM	–
> 20000 nM	COc1ccc(/C=C(\C#N)c2cc(OC)c(OC)c(OC)c2)cc1[N+](=O)[O-]	> 3000 nM	–
4000 nM	COc1ccc(/C=C(/C=O)c2cc(OC)c(OC)c(OC)c2)cc1	213 nM	–
> 20000 nM	COc1cc(/C(C#N)=C/c2ccc(C)c(N)c2)cc(OC)c1OC	722 nM	–
3000 nM	COc1ccc(/C=C(/C(N)=O)c2cc(OC)c(OC)c(OC)c2)cc1N	195 nM	–
10000 nM	COc1cc(/C(C#N)=C\c2ccc(C)c(N)c2)cc(OC)c1OC	61.7 nM	–
> 20000 nM	COc1ccc(/C=C(/CO)c2cc(OC)c(OC)c(OC)c2)cc1	363 nM	–

More lines, now with the values behind:

SMILES	IC50 (Tubulin)	IC50 (Colon 26 [1])	other results
COc1ccc(/C=C(/C#N)c2ccc(OC)c(OC)c2)cc1N	7000 nM	8.1 nM	–
COc1cc(/C=C\c2ccc(C)c(N)c2)cc(OC)c1OC.Cl	–	–	IR (Colon 26 [2]): 62%
COc1ccc(/C=C(/C#N)c2cc(OC)c(OC)c(OC)c2)cn1	> 20000 nM	2370 nM	–
COc1ccc(/C=C(\C#N)c2cc(OC)c(OC)c(OC)c2)cc1	> 20000 nM	63.7 nM	–
COc1cc(/C(C#N)=C\c2ccc(Cl)c(N)c2)cc(OC)c1OC	6000 nM	58.1 nM	–
COc1ccc(/C=C(/C#N)c2cc(OC)c(OC)c(OC)c2)cc1O	5000 nM	23.5 nM	–
COc1ccc(/C=C\c2cc(OC)c(OC)c(OC)c2)cc1N	–	5.1 nM	–
COc1ccc(/C(=C\c2cc(OC)c(OC)c(OC)c2)C(N)=O)cc1N	–	223 nM	–
COc1ccc(/C=C(/C#N)c2cc(OC)c(OC)c(OC)c2)cc1[N+](=O)[O-]	5000 nM	135 nM	–
COc1cc(/C(C#N)=C\c2ccc(C)c(N)c2)cc(OC)c1OC.Cl	–	–	IR (Colon 26 [3]): 11%
COc1ccc(/C=C(\C#N)c2cc(OC)c(OC)c(OC)c2)cc1N	> 20000 nM	12.6 nM	–
COc1cc(/C(C#N)=C\c2ccc(Cl)c(N)c2)cc(OC)c1OC.Cl	–	–	IR (Colon 26 [3]): -23%
COc1ccc(/C=C\c2cc(OC)c(OC)c(OC)c2)cc1N.Cl	–	–	IR (MC-38 [4]): 72%; IR [5]: 62%; IR (Colon 26 [2]): 69%; IR (HCT-15 [6]): 53%; IR [7]: 65%
COc1ccc(/C=C\c2cc(OC)c(OC)c(OC)c2)cc1O [COMBRETASTATIN A4]	–	18 nM	IR (Colon 26 [8]): 31%
COc1ccc(/C=C(/C#N)c2cc(OC)c(OC)c(OC)c2)cc1N.Cl	–	–	IR (MC-38 [9]): 75%; IR (Colon 26 [10]): 77%; IR (HCT-15 [11]): 28%; IR [7]: 59%
COc1ccc(CC(C#N)c2cc(OC)c(OC)c(OC)c2)cn1 (stereo unspecified)	> 20000 nM	> 3000 nM	–
COc1ccc(/C=C(/C#N)c2ccccc2)cc1N	8000 nM	36 nM	–
COc1cc(/C=C\c2ccc(Cl)c(N)c2)cc(OC)c1OC	3000 nM	68.9 nM	–
COc1ccc(/C=C(/C#N)c2cc(OC)c(OC)c(OC)c2)cc1N	10000 nM	5.9 nM	–
COc1cc(/C=C\c2ccc(C)c(N)c2)cc(OC)c1OC	4000 nM	43.5 nM	–

Reference: ChEMBL document CHEMBL1131051, “Novel combretastatin analogues effective against murine solid tumors: design and structure-activity relationships” (J Med Chem, 1998)
